Compound activity as filed in PubChem.
Most compounds without a hit are left out; they make up all but 2.5% or so of the library.
ERAP1 HTS inh – ERAP1 (human) enzyme inhibition | inhibition, % at 10.7 µM | recombinant ERAP1, Leu-AMC fluorescence, 60 min | Q9NZ08 | 340,000 compounds, 0.15% hits;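 active = mean replicate inhibition of at least 30%, or all replicates individually reaching that 30% level; inactive = mean below 30% and not every replicate reaching it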
SIRT5 inh – inhibitors of human sirtuin-5 desuccinylase | Q9NXA8 | Purified SirT5, succinyl-peptide AMC, trypsin-coupled fluorescence | inhibition, % at 15 µM | 330,000 compounds, 1.1% hits | AID 652115; in the data active = inhibition above about 15%; inconclusive = no clear call, values can overlap the other calls
Target sequence (Q9NXA8 whole entry, looked up): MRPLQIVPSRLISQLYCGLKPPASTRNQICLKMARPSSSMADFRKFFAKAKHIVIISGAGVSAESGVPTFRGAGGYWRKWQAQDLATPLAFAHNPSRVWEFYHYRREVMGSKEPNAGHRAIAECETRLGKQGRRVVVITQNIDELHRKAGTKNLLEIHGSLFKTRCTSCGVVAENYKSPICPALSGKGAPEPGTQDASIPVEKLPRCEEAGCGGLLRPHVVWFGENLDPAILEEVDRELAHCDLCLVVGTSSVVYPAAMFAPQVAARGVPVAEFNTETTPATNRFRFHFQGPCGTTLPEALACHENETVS
E-selectin induc – E-selectin induction on HUVECs; P16581; HUVEC E-selectin immunofluorescence imaging; normalized: neutral wells 0, TNF-alpha wells 100; activation, % at 7.58 µM; 260,000 compounds, 0.37% hits;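 active = mean E-selectin-positive cell signal at least 10% of the positive control, reached in at least 60% of replicates, without over 20% cell loss; inconclusive = no rule given, readout overlaps actives, possibly toxicity-flagged; inactive = the rest, including those meeting only one limit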
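Read-out basis: % PE-positive cells; Test system: HUVEC primary endothelial cells; Technique: immunofluorescence imaging; Dosing: single-point compound dose.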
DENV2 CPE rescue – protects cells from dengue virus 2 cytopathic effect | DENV2-infected cells, cytopathic effect rescue, plate reader | CPE inhibition, % at 9.99 µM | 350,000 compounds, 1.7% hits | AID 651640; in the data active = CPE inhibition above about 20%, passing the limit was not always enough; inconclusive = no clear call, values can overlap the other calls; tested in BHK-21 cells
PglD DTNB – inhibitors of Campylobacter jejuni PglD acetyltransferase; purified PglD enzyme, DTNB colorimetric CoA detection; inhibition, % at 12.5 µM; 360,000 compounds, 0.098% hits; AID 602405; in the data active = inhibition above about 16%, passing the limit was not always enough; inconclusive = no clear call, values can overlap the other calls
Large screens that a line does not name were inactive; ! = a repeat was not active.

O=C(N[C@@H]1C=C[C@H](CC(=O)N2CCN(c3ccccc3)CC2)O[C@H]1CO)c1ccccc1	none
CO[C@@H]1CN(C)C(=O)c2ccc(NC(=O)CC(F)(F)F)cc2OC[C@H](C)N(S(=O)(=O)c2cn(C)cn2)C[C@H]1C	none (no result: PglD DTNB)
C/[N+]([O-])=C\CC(=O)c1ccc(-c2ccccc2)cc1	none (no result: PglD DTNB)
COc1ccc(CN2C(=O)CCC2(C)c2nnnn2Cc2ccccc2)cc1 (stereo unspecified)	DENV2 CPE rescue 85 (no result: SIRT5 inh, PglD DTNB)
CN(C)C(=O)c1cccc(-c2ccc([C@@H]3[C@H](CO)N4C(=O)CN(C(=O)C5CC5)C[C@@H]34)cc2)c1	SIRT5 inh 19 (no result: PglD DTNB)
COCCCNC(=O)CCn1c(=O)c2ccccc2n(Cc2cccc([N+](=O)[O-])c2)c1=O	SIRT5 inh 28.7 (no result: ERAP1 HTS inh)
C[C@H]1CN([C@@H](C)CO)C(=O)c2c(c3ccccc3n2C)-c2ccccc2CO[C@H]1CN(C)C(=O)Nc1ccccc1	none
O=C(C[C@H]1CC[C@@H]2[C@H](COC[C@H](O)CN2CC2CCCCC2)O1)NCC1CC1	DENV2 CPE rescue 29
Cc1noc(C)c1S(=O)(=O)Nc1ccc2c(c1)C(=O)N([C@H](C)CO)C[C@@H](C)[C@@H](CN(C)Cc1ccc3c(c1)OCO3)OCCCC[C@H](C)O2	none
Cc1noc(C)c1NC(=O)N[C@@H]1CC[C@H](CC(=O)NCCCN(C)C)O[C@@H]1CO	none
Cc1cc(C)c2sc(C)[n+](CCCS(=O)(=O)[O-])c2c1	ERAP1 HTS inh 97.2
Cc1noc(C)c1S(=O)(=O)Nc1ccc2c(c1)CC(=O)N([C@H](C)CO)C[C@H](C)[C@@H](CN(C)Cc1ccc(-c3ccccc3)cc1)O2	E-selectin induc 58 (no result: PglD DTNB)
C[C@@H]1CCCCO[C@@H](CN(C)C(=O)c2ccccc2)[C@H](C)CN([C@@H](C)CO)C(=O)c2cc(NC(=O)Nc3ccc(F)cc3)ccc2O1	none
Cc1ccc(CCNS(=O)(=O)c2ccc3c(c2)NC(=O)C(C)C(=O)N3)cc1 (stereo unspecified)	none (no result: E-selectin induc)
C/C=C/c1ccc([C@@H]2[C@@H](CO)N[C@@H]2CN(CC(C)C)C(=O)c2ccccn2)cc1	SIRT5 inh 17.6 (no result: ERAP1 HTS inh)
C[C@@H]1CN([C@H](C)CO)C(=O)c2cc(NC(=O)CCC(F)(F)F)ccc2O[C@@H](C)CCCCO[C@H]1CN(C)Cc1ccc(Cl)c(Cl)c1	DENV2 CPE rescue 71.5
Cc1ccc(S(=O)(=O)N2CCCCC2)cc1NC(=O)CCOc1ccccc1	DENV2 CPE rescue 72 (no result: E-selectin induc, PglD DTNB)
COC(=O)c1c(NC(=O)C2=COCCO2)sc(C)c1C	none
CCNC(=O)N1c2ccc(OCC)cc2C(C)=CC1(C)C	none (no result: ERAP1 HTS inh, SIRT5 inh, E-selectin induc, DENV2 CPE rescue)
COc1ccc(CN(C)C[C@H]2Oc3c(NS(=O)(=O)c4ccc(C)cc4)cccc3C(=O)N([C@H](C)CO)C[C@H]2C)cc1	none
O=C(NC1CCCCCC1)C(=S)NC1CCCCC1	none (no result: PglD DTNB)
COc1cccc(C(=O)Nc2ccc3c(c2)C(=O)N(C)C[C@H](OC)[C@@H](C)CN(C(C)=O)[C@H](C)CO3)c1	DENV2 CPE rescue 64
O=C(NC1CCCC1)N1CC2(C1)[C@H](c1ccccc1)[C@@H](CO)N2CC1CCOCC1	DENV2 CPE rescue 38 (no result: PglD DTNB)
COc1ccc(NC(=O)N(C)C[C@H]2Oc3c(NS(=O)(=O)c4ccc(OC)cc4)cccc3C(=O)N([C@H](C)CO)C[C@@H]2C)cc1	DENV2 CPE rescue 28!
CN(c1ccccc1)c1ccc(/C=C(/CCC(=O)O)c2nc3ccccc3s2)cc1[N+](=O)[O-]	SIRT5 inh 18 (no result: PglD DTNB)
Cc1ccc(S(=O)(=O)NC(=O)c2ccc(Br)o2)cc1	SIRT5 inh 34.7
O=C(Nc1ccc(C(F)(F)F)cc1)N[C@@H]1CC[C@H](CCn2cc(C3(O)CCCC3)nn2)O[C@@H]1CO	SIRT5 inh 18
COc1ccccc1C(=O)N/C(=C\c1ccc(Br)cc1)C(=O)NCCC(=O)O	none (no result: SIRT5 inh, E-selectin induc, DENV2 CPE rescue, PglD DTNB)
N#C[C@@H]1[C@@H](c2ccc(/C=C/c3ccccc3)cc2)[C@@H](CO)N1C(=O)C1CCCC1	DENV2 CPE rescue 26
Cc1cccc(S(=O)(=O)N(C)C[C@H]2OCc3ccccc3-c3ccccc3C(=O)N([C@H](C)CO)C[C@H]2C)c1	none
CN(CC(=O)Nc1cccc(F)c1)C(=O)c1ccccc1CCc1ccccc1	DENV2 CPE rescue 69 (no result: E-selectin induc)
O=c1[nH]c2cc(Cl)c(Br)cc2o1	DENV2 CPE rescue 157 (no result: E-selectin induc)
CCCSc1ccc([C@@H]2[C@H]3C(=O)N(CC)C(=O)[C@H]3[C@]3(C(=O)OC)CCCN23)cc1	SIRT5 inh 36.2 (no result: DENV2 CPE rescue)
CCN(CC)CCCN=C1N[C@@H](c2cccc(C(F)(F)F)c2)C(C(=O)OC)=C(C)N1CC	ERAP1 HTS inh 61 (no result: SIRT5 inh)
C[C@@H]1CCCCO[C@H](CN(C)C(=O)C2CCCCC2)[C@H](C)CN([C@@H](C)CO)C(=O)c2cc(NS(=O)(=O)c3ccc(F)cc3)ccc2O1	SIRT5 inh 15.6
NC(=O)C(CCC(=O)c1ccc(Br)cc1)S(=O)(=O)c1ccccc1 (stereo unspecified)	DENV2 CPE rescue 31 (no result: PglD DTNB)
CN(C)C(=O)c1ccc(-c2ccc(C3[C@@H]4CN(C(=O)C5CCC5)C[C@H]3N4)cc2)cc1 (stereo partly specified)	none (no result: ERAP1 HTS inh, SIRT5 inh, PglD DTNB)
CC(=O)C[C@@H](O)CC(=O)[C@@H]1OC(=O)CCCCC/C=C/Cc2ccccc21	SIRT5 inh 24
COc1ccc(NS(=O)(=O)c2cccc(Cl)c2Cl)cc1S(=O)(=O)N1CCCCC1	E-selectin induc 134 (no result: PglD DTNB)
O=C(N[C@H]1C=C[C@@H](CC(=O)N2CCCCC2)O[C@H]1CO)c1ccc2c(c1)OCO2	PglD DTNB 15.8
CN(C)S(=O)(=O)c1cccc(NC(=S)N/N=C/c2cc(Br)ccc2O)c1	SIRT5 inh 29 (no result: E-selectin induc)
O=C(Cc1ccccc1)Nc1ccccc1C(=O)Nc1ccc(C(=O)O)cc1	none (no result: E-selectin induc)
C[C@H](CO)N1C[C@H](C)[C@H](CN(C)Cc2ccc(-c3ccccc3)cc2)Oc2ccc(NC(=O)Nc3cccc4ccccc34)cc2C1=O	DENV2 CPE rescue 25
C[C@H]1CCCCO[C@@H](CN(C)C(=O)c2ccncc2)[C@@H](C)CN([C@@H](C)CO)C(=O)c2cc(NS(=O)(=O)c3ccc(F)cc3)ccc2O1	none
C[C@@H]1CCCCO[C@@H](CN(C)Cc2ccccc2)[C@H](C)CN([C@@H](C)CO)C(=O)c2cc(NC(=O)C3CCCCC3)ccc2O1	none
Cc1noc(C)c1C(=O)NC(C)C1CCCO1 (stereo unspecified)	none (no result: ERAP1 HTS inh, SIRT5 inh, E-selectin induc, DENV2 CPE rescue)
Cc1ccc(S(=O)(=O)N(C)C[C@@H]2Oc3ccc(NC(=O)Cn4cnnn4)cc3C(=O)N([C@@H](C)CO)C[C@@H]2C)cc1	DENV2 CPE rescue 42.4
Cc1ccc(Cn2c(=O)c3ccccc3n3c(CCC(=O)O)nnc23)cc1	none (no result: SIRT5 inh)
O=C1C=CC(=O)N1c1ccccc1N1C(=O)C=CC1=O	ERAP1 HTS inh 58
COCCN(CCOC)Cc1cc(=O)oc2cc(OC)c(Cl)cc12	none (no result: E-selectin induc)
O=C(C1CCCC1)N1CC[C@@H]2[C@H]1c1cc(C#Cc3ccc(F)cc3)ccc1N[C@@H]2CO	none (no result: PglD DTNB)
CNC[C@H]1Oc2c(N)cccc2C(=O)N([C@H](C)CO)C[C@H]1C	none (no result: E-selectin induc)
